Test system: MS2 coat protein
Test: apparent Kd, MS2 coat protein; higher = weaker binding; RNA-MaP array; FMN 200 µM where present
Summary of the method: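 On Illumina sequencing-chip clusters, designs were transcribed by stalled E. coli RNA polymerase and titrated with SNAP-549-labelled MS2 coat protein (0.7 or 1.5 nM, doubling to 3 µM), without and then with constant ligand, in 100 mM Tris-HCl pH 7.5, 80 mM KCl, 4 mM MgCl2, BSA, DTT, yeast tRNA and Tween-20. Apparent Kd is the median of filtered per-cluster curve fits to green signal normalised to red-channel RNA signal and control-cluster median Fmax.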

[1] = designed as: OFF switch for flavin mononucleotide, no ligand
[2] = ligand present: flavin mononucleotide, designed as: OFF switch for flavin mononucleotide
[3] = designed as: ON switch for flavin mononucleotide, no ligand
[4] = ligand present: flavin mononucleotide, designed as: ON switch for flavin mononucleotide

| Sequence | apparent Kd [1] | apparent Kd [2] | apparent Kd [3] | apparent Kd [4] |
| --- | --- | --- | --- | --- |
| CUAGCAACAUGAGGAUCACCCAUGUAGGAUAUCGCUAUUGUAAUCAUGAAACAUGAUUACAAUAGCGAGAAGGACAUAUGCUAG | 6.44 nM | 9.28 nM |  |  |
| UUCAGCUUGACAGGAUAUACAUCACUGCGAAAGCAGUGUAUCUUAAUAACAUGAGGAUCACCCAUGUAGAAGGGUCGAGCUGAA | 18.4 nM | 32.7 nM |  |  |
| CCAGCGUAUGUGAGGAUAUGCUGGUCCUUGGAUCAGCAGAAGGCACAUGAGGAUCACCCAUGUGGUGUCGUUGG | 303 nM | 37 nM |  |  |
| CUUUCGUGAGGAUAUGUGGCUUCGAUCGUGAGAUCGAGAAAACAGAAGGCACAUGAGGAUCACCCAUGUUCCUC | 41 nM | 515 nM |  |  |
| UGGUACUAGGGAGGAUAUGAGAAGAUACAUGAGGAUCACCCAUGUUUAAGAAUGCCGAGAGGCAACUAGAAGGCCCUAGUACCU |  |  | 7.85 nM | 5.23 nM |
| CUUCAGUCAGGAUAUGUUAAUCUCGCCACUCGGCGAACCGGACAGAAGGGACAUGAGGAUCACCCAUGUUAAAA | 34.7 nM | 19.7 nM |  |  |
| UUUGUUGUUGUGAGGAUAUCGUAGUUAUUUUGAAACGAGAAGGCACAUGAGGAUCACCCAUGUUUGUUGAUGGU | 30.7 nM | 127 nM |  |  |
| CCUCUACAUGAGGAUCACCCAUGUGAGGAUAUCAAAGCCAGAGCGGCGCUCUGGCCCAUGAGAAGGUGCAUGGA | 25.9 nM | 133 nM |  |  |
| GAGCCCUAAGGAUAUAGAAGGUCCAACAUGAGGAUCACCCAUGUACGGUGUGGACGUGGGCUAGAAGGUGGAACUU | 188 nM | 147 nM |  |  |
| AAACACAAACAUGAGGAUCACCCAUGUGGCGAAAGCCUUGGGAGAAGGGCGAUUGCAAAGCAAUCGCAGGAUAUUCGUAUUGUG |  |  | 370 nM | 26.9 nM |
| GGAUAGGACUGAGGAUAUACGUGCUAGAGAUACUAGCAAAAUUUCCUCACAUGAGGAUCACCCAUGUAGAAGGCUGUCCUAUCG | 7.13 nM | 42.3 nM |  |  |
| AAUUUCAGAUGAGGAUAUUGACAUGAGGAUCACCCAUGUAUUUGGGAAUGUUUACUGAAUUCUUACGAGAAGGUAUACGAACUU | 296 nM | 200 nM |  |  |
| UUAAAUCAUGUAGGAUAUGCAUGGCGAAGCUACGCAGAAGGACAUGAGGAUCACCCAUGUUAUACCUACCCAGUUCGGUGGGAA | 81 nM | 241 nM |  |  |
| AGUUUGUUUGAGAAGGUGAAGUGGAAACAUGAGGAUCACCCAUGUAUUAGGAAGCCUGGUUUUGUCAAGGAUAUCGGGUAAACA |  |  |  | 13.9 nM |
| UCAUGAUGGAAGAAGGGAGUCGUGCAUGACAACUCAGGAUAUUUCACAUGAGGAUCACCCAUGUCGAAGUAACAGUGUUGAUCA | 23.9 nM | 45.8 nM |  |  |
| AUGUGUCUUCGCGUCCUGCCCGGACAUGAGGAUCACCCAUGUAGAAGGCGGUGGCAAUGCUAGACCGAGGAUAUACAUGCAAAC | 17.8 nM | 51.3 nM |  |  |
| UAAGUGUGAGGAUAUGGUAAAGAUAAGAUGAUGAAAGAACUCCAGAAGGCACAUGAGGAUCACCCAUGUAGAUG | 39.4 nM | 141 nM |  |  |
| UGAGCCUCGUGAGGAUAUACAUGAGGAUCACCCAUGUAAAUGAAAGAUAGCUCGAAACGAGCAAAGUAGAAGGCACGAGGCUCA | 17.1 nM | 27.1 nM |  |  |
| UUGUUCUGAGGAUAUACAUGAGGAUCACCCAUGUGUUUCUGCUAGGAGACUAGCGAAUGUAGAAGGCUGUUCUC | 19.4 nM | 19.9 nM |  |  |

| Sequence | apparent Kd [1] | apparent Kd [2] | apparent Kd [3] | apparent Kd [4] |
| --- | --- | --- | --- | --- |
| ACGCAUUGCCUUUGGUAGUGCGUAACAUGAGGAUCACCCAUGUAGGAUAUGGUAGGCUUUGCUUACCAGAAGGACAUUAUAAAC | 29.3 nM | 48.5 nM |  |  |
| AAAAACAGAGGAUAUACAAAAUUAUGACGAAAGUCAUAAAAACAUGAGGAUCACCCAUGUAGAAGGCUGGAAAA | 30.4 nM | 28.9 nM |  |  |
| AAAAUCUAUAGAGGAUAUCGUUUUUAAAGAAAAUGAGAAGGCUAACAAUCAUGAGGACAUGAGGAUCACCCAUGUUGUGACCAU |  |  | 19.6 nM | 10.2 nM |
| UUACCUCAUGAGAAGGACAUGAGGAUCACCCAUGUAGGAUAUCGUGGGACACUGGAAUUGAAUCUUCGGAUUCAAUAACUGUAU |  |  | 349 nM | 26.2 nM |
| GGAUGACAAAGUCAUCCAUUACGAACAUGAGGAUCACCCAUGUAGGAUAUGCUUCUCAAAGAGAAGCAGAAGGACAUGUGUCUU | 30.1 nM | 157 nM |  |  |
| UGUCGGAGCAGAGGAUAUUACAUGAGGAUCACCCAUGUAUGAACCAAUAGCUGAAAACAGCAAUGUAAGAAGGCUGCUCCGACA | 11.5 nM | 176 nM |  |  |
| AGGAGAAAUGUAGGAUAUGGGCGGAUAUAUGGGCAAAGCGCAUAUAUCCGCCCAGAAGGACAUGAGGAUCACCCAUGUUUCCCU | 11.1 nM | 13.3 nM |  |  |
| GGUACCUUUACAGGAUAUGCUAGGGUUUCCUUAGCAGAAGGGUGAUACAUGAGGAUCACCCAUGUGGUGCCAGGGCGUGAGCCC |  |  | 117 nM | 341 nM |
| GGAUAGGACAGAGGAUAUACGUGCUAGAGAUAGUAGCAAAAUUUCCUCACAUGAGGAUCACCCAUGUAGAAGGCUGUCCUAUCG | 19.6 nM | 365 nM |  |  |
| AAAUAGAUACAUGAGGAUCACCCAUGUUAAUAGGUGUUUGUCAGAAGGCAUUAUGAGAGAAUUAAUGAGGAUAUGAAAUAUGAU |  |  | 39.3 nM | 22.8 nM |
| UCGGGUUAUACAGGAUAUGUUUAGGAUAAUACAUGCAGUUAUUAAUUAAUGACAGAAGGGUAUACAUGAGGAUCACCCAUGUCA | 707 nM | 374 nM |  |  |
| CUUUUGUGAGGAUAUCAGUAGUAAUACAAUAGUAUUACUACUGAGAAGGCACAUGAGGAUCACCCAUGUUUCUC | 42.4 nM | 121 nM |  |  |
| CUGAUGUGAGGAUAUCGGGCUACAGCCCUGCUGCUAGCAAACGAGAAGGCACAUGAGGAUCACCCAUGUAAGAA | 24 nM | 28.6 nM |  |  |
| GUACUCAUGUAAGGAUAUGCAGCCGUUUCGGCUGCAGAAGGUACUAUAAUACAUGAGGAUCACCCAUGUCUCUCGCAUUGCGAG |  |  | 465 nM | 98.4 nM |
| GCACUUACGUUAGGAUAUGUAUCGGAAAACGAUACAGAAGGAAUAUGGGAACAUGAGGAUCACCCAUGUUCCUGAGACGAGUGC |  |  | 69.1 nM | 41.6 nM |
| AAGUCGAGCGUGAGGAUAUCGUUUGAACGACAGAGCGAGAAGGCACAUGAGGAUCACCCAUGUGAUUAAGCUCG | 15.6 nM | 19.9 nM |  |  |
| GGAAUAUUUACAGGAUAUGAUUUGUAAAUUCGAUCAGAAGGGUAGAUGUCUUACACGGUUUGUUACAUGAGGAUCACCCAUGUU |  |  | 126 nM | 42 nM |
| ACAUGAGGAUCACCCAUGUAUUUGUAGGAUAUACUCUAUUGUUUAUUACUCUAGUUAAUAUGUUUGUAGAAGGACAUUACAUGA | 7.94 nM | 10.8 nM |  |  |
| AGAAGUAUGCAGGAUAUGGGAACCUAUUGACAUUCAGAAGGGCAUACAUGAGGAUCACCCAUGUGGCCUCCCAG | 19.3 nM | 35.1 nM |  |  |

| Sequence | apparent Kd [1] | apparent Kd [2] | apparent Kd [3] | apparent Kd [4] |
| --- | --- | --- | --- | --- |
| UUCAUGUAAGGAUAUGCGGGCGGGCGCGUUUGUGUUUGUUUGUAGAAGGUACAUGAGGAUCACCCAUGUACUGG | 22 nM | 68.2 nM |  |  |
| AAUAGGGUCGUAAUAGCUAGCACAUGAGGAUCACCCAUGUACAGAAGGCGAGCCAAGGCGGCAAUCGAGGAUAUGUAGCAGGGU | 19.5 nM | 29.9 nM |  |  |
| UGUCAGAUGGUAGGAUAUUCAUAUCGAGUGACCCUUUCAUAACAUGAGGAUCACCCAUGUCGGUGGGAGAAGGGCCGUAUGGUG | 29.8 nM | 30.3 nM |  |  |
| CGAUUAUUGAUCCAUUUUUACAACAUGAGGAUCACCCAUGUGCAGGAUAUCGUGAUUAUUAUCAACGAGAAGGGCAAAUUCACG | 49 nM | 137 nM |  |  |
| AGUGUCAUCGAGAAGGCCUUAGGAACAUGAGGAUCACCCAUGUAACAUGGGAGGAUAUCGAUGAUACAGCUACGUUUCGUAGCA |  |  | 6.51 nM | 4.85 nM |
| CGGGCGGGAGGAUAUGCGUGGAUUGUUCUCGUAUGGUGUCUACAUGAGGAUCACCCAUGUAGAAGGCUUGUUUG | 14.1 nM | 16.7 nM |  |  |
| CAUACAGUAGUUAGGAUAUUGCAACGUACACGGAACGAGAAGGGACAUGAGGAUCACCCAUGUAGAUUGUAAAG | 21.8 nM | 21.1 nM |  |  |
| GCGUUACAUGAGGAUCACCCAUGUGAGGAUAUGGUGCGGUAGUGUCCUGUCGCGUACUCCAGAAGGCACGGGUG | 215 nM | 91.7 nM |  |  |
| ACCAGCUCGUCAGGAUAUACGUCACUGCGUCAGCAGUGUGGUAAGAUCACAUGAGGAUCACCCAUGUAGAAGGGACGAGCUGAU | 13.3 nM | 245 nM |  |  |
| GACAUACAUGAGGAUCACCCAUGUUCAGGCGAACAAGGAUAUGUGUGGAAACCAUACUAUACAGAAGGUGUCUGUC |  |  | 63.1 nM | 38.8 nM |
| GGUGGACAUGAGGAUCACCCAUGUGAGGAUAUCGGCUGGUACGUGUUGGCUGGCAUCUCGAGAAGGCACAUAGU | 80.9 nM | 180 nM |  |  |
| GUGGUCAGACAUGAGGAUCACCCAUGUGGAAUAAAUAAGGAGAAGGAUAUGCAAUAUAGGAUAUAGUAGAAGGUCUGGUUGGUG |  |  | 83.5 nM | 97.2 nM |
| CUUUUGUGAGGAUAUCAGUAGUAAUAAUAUAAAAUUACUACUGAGAAGGCACAUGAGGAUCACCCAUGUUCCUC | 37.2 nM | 185 nM |  |  |
| AGAAACUACGAGAAGGACAUGUGGUAAAACGCAAACAUGAGGAUCACCCAUGUAGGAUAUCGUAGUUUCAGGAUCGUGAGAUCA | 589 nM | 26.9 nM |  |  |
| CUUCGACAUGAGGAUCACCCAUGUCAGGAUAUUGUUUAUCUGGUGUUGUCCAGAUAUGCAAGAAGGGAUGUGUG | 38.4 nM | 38.1 nM |  |  |
| AGAUAGUCAGGAUAUACAUGGAUGAUACACGUAUUUCCACUACAUGAGGAUCACCCAUGUAGAAGGGACUAUCA | 27.6 nM | 15.1 nM |  |  |
| AUUAUGUAAGGAUAUCUUACAUGUGACUUCGGUCACUGUUAAGAGAAGGUACAUGAGGAUCACCCAUGUAUAAC | 19.6 nM | 22.4 nM |  |  |
| GGAUAGGACAGAGGAUAUACGUGCUAGAGAUCCUAGCAAAAUUUCCUCACAUGAGGAUCACCCAUGUAGAAGGCUGUCCUAUCG | 15.5 nM | 417 nM |  |  |

— the EternaBench riboswitch data
